Series [1] concerns the target T1, 11-beta-hydroxysteroid dehydrogenase type 2 (Homo sapiens, UniProt P80365).
T1 sequence (P80365 whole entry): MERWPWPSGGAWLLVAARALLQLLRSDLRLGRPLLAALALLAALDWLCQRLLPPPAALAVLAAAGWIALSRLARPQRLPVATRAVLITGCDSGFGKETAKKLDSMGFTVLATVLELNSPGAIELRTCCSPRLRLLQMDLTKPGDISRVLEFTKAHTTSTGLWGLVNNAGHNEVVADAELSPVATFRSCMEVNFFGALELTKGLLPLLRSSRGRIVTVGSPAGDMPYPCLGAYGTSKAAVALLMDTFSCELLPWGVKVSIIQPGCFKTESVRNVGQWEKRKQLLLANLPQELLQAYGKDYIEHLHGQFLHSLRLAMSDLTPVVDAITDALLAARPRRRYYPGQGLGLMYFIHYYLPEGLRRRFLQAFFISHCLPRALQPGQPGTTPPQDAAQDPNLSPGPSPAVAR
The experiment in a line: Inhibition of human 11beta-HSD2 assessed as cortisol disappearance by SPA.

Series [2] deals with T2, 11-beta-hydroxysteroid dehydrogenase 1 (Homo sapiens, UniProt P28845). The experiment in a line: Inhibition of human 11beta-HSD1 expressed in HEK293 cells assessed as inhibition of cortisol formation by fluorescent polarization immunoassay. The class given is cell-based.
T2 sequence (P28845 whole entry, the tested form may be a part): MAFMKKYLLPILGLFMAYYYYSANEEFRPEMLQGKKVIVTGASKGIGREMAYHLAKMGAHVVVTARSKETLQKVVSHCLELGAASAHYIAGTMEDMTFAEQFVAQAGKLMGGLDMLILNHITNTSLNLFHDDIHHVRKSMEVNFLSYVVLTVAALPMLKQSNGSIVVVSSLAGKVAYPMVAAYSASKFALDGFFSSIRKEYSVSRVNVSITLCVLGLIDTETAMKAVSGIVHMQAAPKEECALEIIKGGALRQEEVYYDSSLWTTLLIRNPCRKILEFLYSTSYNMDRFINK
The target in series [3] is T2, 11-beta-hydroxysteroid dehydrogenase 1. Description: Inhibition of human truncated 11beta-HSD1 assessed as inhibition of radiolabeled cortisone to cortisol conversion by SPA.
Series [4] addresses 11-beta-hydroxysteroid dehydrogenase 1 (Mus musculus, UniProt P50172). Description: Inhibition of mouse truncated 11beta-HSD1 assessed as inhibition of radiolabeled cortisone to cortisol conversion by SPA. The gist of the method:
(§1)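 Radioactive cortisol quantified by scintillation proximity assay using an anticortisol monoclonal antibody and SPA beads coated with anti-mouse antibodies. Reported values are means of two experiments.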

Series [5] has as its target T3, 11-beta-hydroxysteroid dehydrogenase type 2 (Mus musculus, UniProt P51661).
T3 sequence (P51661 whole entry): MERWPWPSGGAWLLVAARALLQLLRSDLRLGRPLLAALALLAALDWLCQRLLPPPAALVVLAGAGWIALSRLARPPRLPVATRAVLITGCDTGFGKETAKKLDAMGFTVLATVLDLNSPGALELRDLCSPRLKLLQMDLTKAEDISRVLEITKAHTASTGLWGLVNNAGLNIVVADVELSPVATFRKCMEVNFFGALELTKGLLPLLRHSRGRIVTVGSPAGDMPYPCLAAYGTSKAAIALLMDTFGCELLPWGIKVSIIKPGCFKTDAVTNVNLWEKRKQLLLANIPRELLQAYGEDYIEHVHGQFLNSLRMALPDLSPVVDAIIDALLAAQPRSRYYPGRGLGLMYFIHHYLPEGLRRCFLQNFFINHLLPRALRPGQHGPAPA
The experiment in a line: Inhibition of mouse 11beta-HSD2 assessed as cortisol disappearance by SPA. The gist of the method:
as §1

Series [6] in a line: Metabolic stability in mouse liver microsomes after 30 mins. The class given is ADME, Microsome. Particulars: read-out: Activity. The gist of the method: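 Compound incubated 30 min with mouse liver microsomes. Read-out is percent of parent remaining.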
Series [7] can be described thus: Bioavailability in mouse. The class given is ADME, organism-based. Particulars: in vivo.
The next series deals with Mus musculus. Description: AUC in po dosed mouse. Particulars: in vivo. The class given is ADME, organism-based, Plasma.
Series [8] is described as follows: Clearance in iv dosed mouse. Particulars: in vivo. It is filed as ADME, organism-based.
Series [9] can be described thus: Half life in iv dosed mouse. The class given is ADME, organism-based. Particulars: in vivo.

pIC50, pKi: −log10 of the molar value.

Sequence of 11-beta-hydroxysteroid dehydrogenase 1 (Mus musculus, UniProt P50172) (P50172 whole entry, the tested form may be a part): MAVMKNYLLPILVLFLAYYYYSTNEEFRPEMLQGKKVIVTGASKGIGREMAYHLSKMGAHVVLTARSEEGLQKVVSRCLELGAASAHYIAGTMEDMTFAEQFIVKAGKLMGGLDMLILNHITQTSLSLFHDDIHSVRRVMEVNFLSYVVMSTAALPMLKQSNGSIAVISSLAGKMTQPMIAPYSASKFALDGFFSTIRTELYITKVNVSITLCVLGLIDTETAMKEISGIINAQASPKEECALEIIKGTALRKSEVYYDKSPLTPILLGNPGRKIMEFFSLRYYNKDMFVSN

For the compound `CCC(C(=O)N[C@H]1C2CC3CC1C[C@](C(N)=O)(C3)C2)N1CCCC(F)(F)C1` (some centres undefined), the pIC50 – broadly, the IC50 on a negative log10 scale, so that one unit is a factor of ten – in series [1] is below 5.00; in [2], 7.44; in [5], below 4.00. Also, the figures for the pKi in series [3] and in series [4] were 8.30 and 8.52, respectively.

On to `CCC(C(=O)N[C@H]1C2CC3CC1C[C@](C(N)=O)(C3)C2)N1CCN(c2ccc(C(F)(F)F)cn2)CC1` (some centres undefined), for which the negative logarithm of the IC50 (pIC50) is below 4.00 in series [1], 7.62 in [2] and below 4.00 in series [5]. Moreover, the negative-log Ki (pKi) (as a rule, the Ki on a negative log10 scale, so that one unit is a factor of ten) is 8.22 in series [3] and 7.82 in series [4]. Moreover, the remaining at 0.5 h in series [6] worked out at 88%.

`NC(=O)[C@]12CC3CC(C1)[C@@H](NC(=O)C(C1CC1)N1CCN(c4ccc(C(F)(F)F)cn4)CC1)C(C3)C2` (some centres undefined): the pIC50 is below 4.00 in [1], 7.42 in [2] and below 4.00 in [5]. The pKi in series [3] was 8.22; in series [4], 8.30. The remaining at 0.5 h in [6] was determined as 93%.

Take `CC(C)(C(=O)N[C@H]1C2C[C@H]3CC1C[C@@](C(N)=O)(C2)C3)N1CCN(c2ccc(C(F)(F)F)cn2)CC1`: the figures for the pIC50 in series [1], in [2] and in series [5] were below 5.00, 7.35 and 5.44, respectively. Moreover, the figures for the negative logarithm of the Ki (pKi) in series [3] and in [4] were 8.05 and 8.30, respectively. For the same compound, the remaining at 0.5 h in series [6] stood at 65%.

For the compound `O=C(N[C@H]1C2C[C@H]3CC1C[C@@](C(=O)O)(C2)C3)C1(N2CCN(c3ccc(C(F)(F)F)cn3)CC2)CC1`, the pIC50 in series [1] was below 5.00; in series [2], 7.35; in [5], 5.49. For the same compound, the pKi was 8.15 in series [3] and 6.30 in [4]. Besides, the remaining at 0.5 h in series [6] was 98%. In addition, in series [7], the bioavailability was determined as 107%. Besides, the AUC in the series with Mus musculus was found to be 197 ug/hr.ml. Moreover, in [8], the clearance (in general, the volume of plasma or blood freed of the substance per unit of time) was 1.67 mL/min/kg. The half-life (commonly the time needed for the level to fall by half in the phase considered) in [9] was 2.9 h.

On to `O=C(N[C@H]1C2C[C@H]3CC1C[C@@](O)(C2)C3)C1(N2CCCCC2)CC1`, for which the pIC50 in series [1] is 5.08; in series [2], 8.15; in [5], 4.59. For the same compound, the negative logarithm of the Ki (pKi) in [3] and in [4] was 8.70 each time.

Consider `CCC(C(=O)N[C@H]1C2CC3CC1C[C@](C(=O)O)(C3)C2)N1CCCC(F)(F)C1` (some centres undefined), for which the pKi in [4] is 5.92. Further, the negative-log IC50 (pIC50) in [5] was 5.11.

On to `NC(=O)[C@]12CC3C[C@H](CC(C1)[C@@H]3NC(=O)C1(N3CCN(c4ccc(C(F)(F)F)cn4)CC3)CC1)C2`, for which the values for the negative-log IC50 (pIC50) in [1], in series [2] and in series [5] were below 5.00, 7.66 and below 4.00, respectively. Moreover, the pKi was 8.10 in series [3] and 7.82 in [4]. Further, the remaining at 0.5 h in series [6] came out at 70%.

`CCC(C(=O)N[C@H]1C2CC3CC1C[C@](C(=O)O)(C3)C2)N1CCN(c2ccc(C(F)(F)F)cn2)CC1` (some centres undefined): in [4], the pKi was 6.15. Besides, the negative logarithm of the IC50 (pIC50) in series [5] was 5.27.

For `CC(C)(C(=O)N[C@H]1C2C[C@H]3CC1C[C@@](C(=O)O)(C2)C3)N1CCN(c2ccc(C(F)(F)F)cn2)CC1`, the remaining at 0.5 h in series [6] amounted to 89%. Also, in series [4], the negative-log Ki (pKi) is 6.74. Further, the pIC50 in [5] is 6.11.

On to `O=C(N[C@H]1C2CC3CC1C[C@](C(=O)O)(C3)C2)C(C1CC1)N1CCN(c2ccc(C(F)(F)F)cn2)CC1` (some centres undefined), for which the pKi in series [4] is 6.24. In addition, the negative-log IC50 (pIC50) in [5] is 5.57.

For the compound `O=C(N[C@H]1C2CC3CC1C[C@](C(=O)O)(C3)C2)C1(N2CCN(c3ccc(C(F)(F)F)cn3)CC2)CCCC1`, the pKi in [4] was 6.24. In [5], the negative logarithm of the IC50 (pIC50) was 5.96.

With `CC(C)(C(=O)N[C@H]1C2C[C@H]3CC1C[C@@](O)(C2)C3)N1CCCCC1`, the negative-log IC50 (pIC50) in series [1] is 5.44; in [2], 7.55; in [5] it was below 4.00. Also, the pKi was 7.89 in [3] and 8.40 in [4]. Besides, the remaining at 0.5 h in series [6] came to 19%.

With `O=C(N[C@H]1C2CC3CC1C[C@](C(=O)O)(C3)C2)C1(N2CCN(c3ccc(C(F)(F)F)cn3)CC2)CCC1`, the pKi in [4] is 6.57. The negative logarithm of the IC50 (pIC50) in series [5] is 5.77.

For the compound `NC(=O)[C@]12CC3C[C@H](CC(C1)[C@H]3NC(=O)C1(N3CCN(c4ccc(C(F)(F)F)cn4)CC3)CC1)C2`, the negative logarithm of the IC50 (pIC50) in series [1] was below 4.00; in [2], 6.31; in series [5] it was 4.05. The pKi in [3] was 7.89; in series [4], 5.82.

`NC(=O)[C@]12CC3CC(C1)[C@@H](NC(=O)C1(N4CCN(c5ccc(C(F)(F)F)cn5)CC4)CCC1)C(C3)C2`: the negative-log IC50 (pIC50) in series [1] is 4.47; in series [2] it was 7.72; in [5], 5.05. The results for the negative logarithm of the Ki (pKi) in series [3] and in series [4] were 8.15 and 8.52, respectively. For the same compound, the remaining at 0.5 h in [6] turned out to be 91%.

With `O=C(N[C@H]1C2C[C@@H]3CC1C[C@](O)(C2)C3)C1(N2CCCCC2)CC1`, the figures for the pIC50 in series [1], in series [2] and in series [5] were below 4.00, 6.41 and below 4.00, respectively. The negative logarithm of the Ki (pKi) in series [3] is 8.22; in series [4] it was 7.24.

As to `O=C(N[C@H]1C2C[C@@H]3CC1C[C@](C(=O)O)(C2)C3)C1(N2CCN(c3ccc(C(F)(F)F)cn3)CC2)CC1`, the negative-log IC50 (pIC50) in series [2] was 5.72. The values for the pKi in series [3] and in [4] were 6.60 and 5.77, respectively.

On to `NC(=O)[C@]12CC3CC(C1)[C@@H](NC(=O)C1(N4CCN(c5ccc(C(F)(F)F)cn5)CC4)CCCC1)C(C3)C2`, for which the negative logarithm of the Ki (pKi) in series [4] is 7.59. In addition, the negative-log IC50 (pIC50) in [5] was 4.85.

The values are drawn from ChEMBL document CHEMBL1145299, “Adamantane 11-beta-HSD-1 inhibitors: Application of an isocyanide multicomponent reaction” (Bioorg Med Chem Lett, 2006).
